Experimental data of several laboratories.
Lines come from different studies, so protocols differ.
Cell line: MRC5
Observed: cell growth or viability

CS(=O)(=O)N1CCN(c2ccc(-c3cnc4[nH]cc(C(=O)c5ccc(F)cc5)c4c3)cn2)CC1
viability (MTT; 10 µM; 48 h): 79.1%

C=CCc1cc(OC)c2c(c1)OCO2
IC50 (SRB): 420 µM

CC(C)(C)OC(=O)N1CCN(c2cc(-c3cnc4[nH]cc(C(=O)c5ccc(F)cc5)c4c3)ccn2)CC1
viability (MTT; 10 µM; 48 h): 78.9%

CC1=CC(=O)c2c(O)cccc2C1=O
IC50 (SRB): 5.15 µM

O=c1c2ccccc2[se]n1-c1ccccc1
IC50 (MTT; 72 h): 94 µM

CCOC(=O)CCn1cc(C(=O)c2ccc(F)cc2)c2cc(-c3ccc(N4CCN(C(=O)OC(C)(C)C)CC4)nc3)cnc21
viability (MTT; 10 µM; 48 h): 92.1%

N.N.[Cl][Pt][Cl]
EC50 (SRB): 5.8 µM

COc1c2c(cc3c1OCO3)[C@]13C=C[C@H](OC)C[C@@H]1[N@](C2)C[C@H]3OC(=O)c1ccoc1
IC50 (WST-1): > 10 µM

Nc1cc(Br)c(Br)cc1N
IC50 (72 h): 200 µM

CC(C)=CCOc1c2occc2cc2ccc(=O)oc12
IC50 (MTT; 72 h): > 100 µM

Nc1cc(Cl)c(Cl)cc1N
IC50 (72 h): > 250 µM

COc1c2c(cc3c1OCO3)[C@]13C=C[C@H](OC)C[C@@H]1[N@](C2)C[C@H]3OC(=O)c1ccc2ccccc2c1
IC50 (WST-1): > 10 µM

CC(C)(C)OC(=O)N1CCN(c2ccc(-c3cnc4[nH]cc(C(=O)c5ccc(F)cc5)c4c3)cc2)CC1
viability (MTT; 10 µM; 48 h): 78.7%
